# According to ChEMBL document CHEMBL4257564, “Rational Design, Synthesis, and Pharmacological Characterization of Novel Ghrelin Receptor Inverse Agonists as Potential Treatment against Obesity-Related Metabolic Diseases” (J Med Chem, 2018):
# Legend:
# [1] = biological target: Growth hormone secretagogue receptor type 1 (Homo sapiens, UniProt Q92847); experiment: Agonist activity at recombinant human GHSR1a expressed in HEK293 cells assessed as induction of intracellular calcium release after 15 mins by FLIPR assay; type: functional, cell-based; settings: hek293
# How it was run: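 HEK293 cells stably expressing human GHSR1a, seeded 24 h before the run, then loaded with calcium dye for 30-60 min at room temperature or 37 °C. DMSO-dissolved compounds were added and intracellular calcium release was monitored by FLIPR fluorescence.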
# [2] = Clearance in mouse liver microsomes at 0.625 uM preincubated for 5 mins followed by NADPH addition and measured after 60 mins by LC-MS/MS analysis; type: ADME, microsome; settings: read-out: CLH
# How it was run: (§1)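 Liver microsomes (0.625 mg/mL protein) in 50 mM potassium phosphate pH 7.4 with 0.625 µM test item, prewarmed 5 min at 37 °C. Reaction started with NADPH (5 mM solution). Samples taken at 0, 5, 15, 30 and 60 min into cold MeCN with internal standard, analysed by LC-MS/MS. Intrinsic clearance derived by the half-life approach.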
# [3] = Clearance in rat liver microsomes at 0.625 uM preincubated for 5 mins followed by NADPH addition and measured after 60 mins by LC-MS/MS analysis; type: ADME, microsome; settings: read-out: CLH; how it was run: as §1
# [4] = Clearance in dog liver microsomes at 0.625 uM preincubated for 5 mins followed by NADPH addition and measured after 60 mins by LC-MS/MS analysis; type: ADME, Canis lupus familiaris, microsome; settings: read-out: CLH; how it was run: as §1
# [5] = Clearance in human liver microsomes at 0.625 uM preincubated for 5 mins followed by NADPH addition and measured after 60 mins by LC-MS/MS analysis; type: ADME, microsome; settings: read-out: CLH; how it was run: as §1
# [6] = Plasma clearance in rat at 3 mg/kg, iv after 24 hrs by LC-MS/MS analysis; type: ADME, organism-based
# How it was run: (§2)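 Rats given 3 mg/kg i.v. via tail vein, in 2% DMSO/50% of 40% HP-β-CD. EDTA plasma sampled at 0.08–24 h and analysed by LC-MS/MS, calibration range 5-5000 ng/mL.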
# [7] = Half life in rat at 3 mg/kg, iv after 24 hrs by LC-MS/MS analysis; type: ADME, organism-based; settings: in vivo; how it was run: as §2
# [8] = Volume of distribution in rat at 3 mg/kg, iv after 24 hrs by LC-MS/MS analysis; type: ADME, organism-based; settings: in vivo; how it was run: as §2
# [9] = Ratio of drug level in brain to plasma of rat at 3 mg/kg, iv after 2 hrs by LC-MS/MS analysis; type: ADME, organism-based; settings: read-out: BPR
# How it was run: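 Rats given 3 mg/kg i.v. Brain collected 2 h post-dose after CO2 euthanasia and homogenized in 5 volumes of PBS pH 7.4. Brain and plasma levels measured by LC-MS/MS; ratio taken from the 2 h concentrations.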
# [10] = Oral bioavailability in rat at 3 mg/kg via gavage by LC-MS/MS analysis; type: ADME, organism-based; settings: in vivo
# How it was run: (§3)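 Rats given 3 mg/kg by oral gavage as a suspension in 2% DMSO/98% of 0.5% CMC. EDTA plasma sampled at 0.25–24 h and analysed by LC-MS/MS. Bioavailability estimated against the 3 mg/kg i.v. arm.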
# [11] = Tmax in rat at 3 mg/kg, po via gavage by LC-MS/MS analysis; type: ADME, organism-based; settings: in vivo; how it was run: as §3
# [12] = Half life in rat at 3 mg/kg, po via gavage by LC-MS/MS analysis; type: ADME, organism-based; settings: in vivo; how it was run: as §3
# [13] = Protein binding in rat plasma at 1 uM after 6 hrs by equilibrium dialysis; type: ADME, cell-free; settings: read-out: PPB
# How it was run: (§4)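 Compound spiked at 1.0 µM final (0.5% DMSO) into plasma. Equilibrium dialysis against DPBS pH 7.4 across a 12–14 kD membrane for 6 h at 37 °C, in triplicate. Buffer-only controls used for nonspecific binding. Unbound fraction = acceptor/donor concentration by LC-MS/MS; reported as % bound.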
# [14] = Protein binding in dog plasma at 1 uM after 6 hrs by equilibrium dialysis; type: ADME, cell-free, Canis lupus familiaris; settings: read-out: PPB; how it was run: as §4
# [15] = Protein binding in mouse plasma at 1 uM after 6 hrs by equilibrium dialysis; type: ADME, cell-free; settings: read-out: PPB (converted); how it was run: as §4
# [16] = tested on: Mus musculus; experiment: Anti-obesity activity in C57BL/6J mouse assessed as inhibition of anamorelin-induced increase in food intake by measuring cumulative food intake at 10 mg/kg, ip pretreated for 10 mins followed by anamorelin addition and measured after 1 hr post dose (reference value: 0.63 +/- 0.04 g); type: functional
# How it was run: (§5)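 Male C57BL/6J mice (18–22 g at arrival), fed ad libitum. Dosed 10 mg/kg i.p. at t = 0 in 10% DMAC/6% Solutol HS 15/84% PBS, then anamorelin 30 mg/kg p.o. (0.5% CMC) at 10 min. Cumulative food intake recorded at 1, 2, 4, 8 and 24 h; n=6 per group; mean ± SEM; ANOVA with Dunnett test versus vehicle+anamorelin.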
# [17] = tested on: Mus musculus; experiment: Anti-obesity activity in C57BL/6J mouse assessed as inhibition of anamorelin-induced increase in food intake by measuring cumulative food intake at 10 mg/kg, ip pretreated for 10 mins followed by anamorelin addition and measured after 2 hrs post dose (reference value: 1.37 +/- 0.05 g); type: functional; how it was run: as §5
# [18] = tested on: Mus musculus; experiment: Anti-obesity activity in C57BL/6J mouse assessed as inhibition of anamorelin-induced increase in food intake by measuring cumulative food intake at 10 mg/kg, ip pretreated for 10 mins followed by anamorelin addition and measured after 8 hrs post dose (reference value: 2.97 +/- 0.09 g); type: functional; how it was run: as §5
# [19] = tested on: Mus musculus; experiment: Anti-obesity activity in C57BL/6J mouse assessed as inhibition of anamorelin-induced increase in food intake by measuring cumulative food intake at 10 mg/kg, ip pretreated for 10 mins followed by anamorelin addition and measured after 24 hrs post dose (reference value: 8.31 +/- 0.2 g); type: functional; how it was run: as §5
# [20] = tested on: Mus musculus; experiment: Anti-obesity activity in C57BL/6J mouse assessed as inhibition of anamorelin-induced increase in food intake by measuring cumulative food intake at 30 mg/kg, po pretreated for 10 mins followed by anamorelin addition and measured after 1 hr post dose (reference value: 0.63 +/- 0.04 g)
# [21] = tested on: Mus musculus; experiment: Anti-obesity activity in C57BL/6J mouse assessed as inhibition of anamorelin-induced increase in food intake by measuring cumulative food intake at 30 mg/kg, po pretreated for 10 mins followed by anamorelin addition and measured after 2 hrs post dose (reference value: 1.37 +/- 0.05 g)
# [22] = tested on: Mus musculus; experiment: Anti-obesity activity in C57BL/6J mouse assessed as inhibition of anamorelin-induced increase in food intake by measuring cumulative food intake at 30 mg/kg, po pretreated for 10 mins followed by anamorelin addition and measured after 4 hrs post dose (reference value: 2.09 +/- 0.08 g)
# [23] = tested on: Mus musculus; experiment: Anti-obesity activity in C57BL/6J mouse assessed as inhibition of anamorelin-induced increase in food intake by measuring cumulative food intake at 30 mg/kg, po pretreated for 10 mins followed by anamorelin addition and measured after 8 hrs post dose (reference value: 2.97 +/- 0.09 g)
# Growth hormone secretagogue receptor type 1, sequence (Q92847 whole entry): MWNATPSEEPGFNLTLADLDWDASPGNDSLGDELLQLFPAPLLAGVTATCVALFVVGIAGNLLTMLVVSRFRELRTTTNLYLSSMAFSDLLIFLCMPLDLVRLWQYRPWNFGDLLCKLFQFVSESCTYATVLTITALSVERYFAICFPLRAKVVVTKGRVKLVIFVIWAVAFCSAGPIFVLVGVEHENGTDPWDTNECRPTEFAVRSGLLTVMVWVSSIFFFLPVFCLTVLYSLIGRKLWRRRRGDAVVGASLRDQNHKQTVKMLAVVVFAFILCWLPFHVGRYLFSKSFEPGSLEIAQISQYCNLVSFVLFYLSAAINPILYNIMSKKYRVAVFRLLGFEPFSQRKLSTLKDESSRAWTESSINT
smiles,measurement,setting,value
Cc1cc(-c2ccc3c(c2)CC[C@H]3N2CCC(N(C)C(=O)N[C@@H](C)c3ccc(C#CC4CC4)c(Cl)c3Cl)CC2)ncn1,EC50,[1],Not Active
same,microsomal CLint at 0.625 µM,[2],< 10 µL/min/mg
same,microsomal CLint at 0.625 µM,[3],57.8 µL/min/mg
same,microsomal CLint at 0.625 µM,[4],52.2 µL/min/mg
same,microsomal CLint at 0.625 µM,[5],74.7 µL/min/mg
same,clearance,[6],15.2 mL/min/kg
same,half-life,[7],389 min
same,Vd,[8],8.48 L/kg
same,Kp at 2 h,[9],1.86
same,bioavailability,[10],27%
same,Tmax,[11],6.7 h
same,half-life,[12],951 min
same,"fraction unbound at 6 h, 1 µM",[13],0.0001
same,"fraction unbound at 6 h, 1 µM",[14],0.0001
same,"fraction unbound at 6 h, 1 µM",[15],0.0002
same,Activity,[16],0.13 g
same,Activity,[17],0.56 g
same,Activity,[18],2.78 g
same,Activity,[19],7.63 g
same,Activity,[20],0.22 g
same,Activity,[21],0.86 g
same,Activity,[22],1.45 g
same,Activity,[23],1.8 g
